Source: ChEMBL document CHEMBL1126854, “A series of penicillin derived C2-symmetric inhibitors of HIV-1 proteinase: synthesis, mode of interaction, and structure-activity relationships” (J Med Chem, 1993)

How the values were obtained:
MT4 = test: Inhibition of cytopathic effect of HIV-1 strain RF in MT-4 cell culture; assay type: functional, cell-based; conditions: Homo sapiens
Method in brief: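 MT-4 cells at 10^6 cells/mL in RPMI 1640 were infected with HIV-1 RF at moi 2×10^-3 (5×10^4 cells/well). Compound in Me2SO was diluted in 10-fold steps from 100 to 0.01 μg/mL. Cells were kept 7 days at 37 °C, 5% CO2, then given MTT for 60 min. Acidified 2-propanol was added and A540 read. EC50 for 50% inhibition of formazan conversion is the mean of duplicates; toxicity was assayed at the same concentrations.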

[1] = target: Human immunodeficiency virus type 1 protease (Human immunodeficiency virus 1, UniProt Q72874); test: Inhibitory activity against HIV-1 Protease
Method in brief: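 Buffer: 20 mM MES pH 6.0, 2 M NaCl, 5 mM DTT, 2 mM EDTA. Compounds in 25% Me2SO over a concentration range. Incubated 60 min at 37 °C with shaking, then filtered; released radioactivity counted by scintillation. IC50 from duplicate means, standardized to a reference-compound control.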

SMILES	EC50 (MT4)	IC50 [1]
COC(=O)[C@@H](NC(=O)Cc1ccccc1)[C@@H]1N[C@@H](C(=O)NCCNC(=O)[C@@H]2N[C@@H]([C@H](NC(=O)Cc3ccccc3)C(=O)OC)SC2(C)C)C(C)(C)S1	> 100 µM	–
CCNC(=O)[C@@H](NC(=O)CC(C)C)[C@@H]1N[C@@H](C(=O)NCCNC(=O)[C@@H]2N[C@@H]([C@H](NC(=O)CC(C)C)C(=O)NCC)SC2(C)C)C(C)(C)S1	> 100 µM	0.0087 µM
CC1(C)S[C@H]([C@H](NC(=O)Cc2ccccc2)C(N)=O)N[C@H]1C(=O)NCCNC(=O)[C@@H]1N[C@@H]([C@H](NC(=O)Cc2ccccc2)C(N)=O)SC1(C)C	> 100 µM	–
CC1(C)S[C@H]([C@H](NC(=O)Cc2ccccc2)C(=O)NCc2ccccn2)N[C@H]1C(=O)NCCNC(=O)[C@@H]1N[C@@H]([C@H](NC(=O)Cc2ccccc2)C(=O)NCc2ccccn2)SC1(C)C	80 µM	0.011 µM
CC1(C)S[C@H]([C@H](NC(=O)Cc2ccccn2)C(=O)NCc2ccc(Cl)cc2)N[C@H]1C(=O)NCCNC(=O)[C@@H]1N[C@@H]([C@H](NC(=O)Cc2ccccn2)C(=O)NCc2ccc(Cl)cc2)SC1(C)C	1.9 µM	0.0075 µM
CCNC(=O)[C@@H](NC(=O)c1ccccc1Cc1ccccc1)[C@@H]1N[C@@H](C(=O)NCCNC(=O)[C@@H]2N[C@@H]([C@H](NC(=O)c3ccccc3Cc3ccccc3)C(=O)NCC)SC2(C)C)C(C)(C)S1	> 100 µM	0.072 µM
CC1(C)S[C@H]([C@H](NC(=O)Cc2ccccc2)C(=O)OCc2ccccc2)N[C@H]1C(=O)NCCNC(=O)[C@@H]1N[C@@H]([C@H](NC(=O)Cc2ccccc2)C(=O)OCc2ccccc2)SC1(C)C	> 100 µM	0.075 µM
CCNC(=O)[C@@H](NC(=O)/C=C\c1ccccc1)[C@@H]1N[C@@H](C(=O)NCCNC(=O)[C@@H]2N[C@@H]([C@H](NC(=O)/C=C\c3ccccc3)C(=O)NCC)SC2(C)C)C(C)(C)S1	3.2 µM	0.0029 µM
CCNC(=O)[C@@H](NC(=O)c1ccccc1Oc1ccccc1)[C@@H]1N[C@@H](C(=O)NCCNC(=O)[C@@H]2N[C@@H]([C@H](NC(=O)c3ccccc3Oc3ccccc3)C(=O)NCC)SC2(C)C)C(C)(C)S1	> 100 µM	0.16 µM
CC(C)(C)OC(=O)CNC(=O)[C@@H](NC(=O)Cc1ccccc1)[C@@H]1N[C@@H](C(=O)NCCNC(=O)[C@@H]2N[C@@H]([C@H](NC(=O)Cc3ccccc3)C(=O)NCC(=O)OC(C)(C)C)SC2(C)C)C(C)(C)S1	2.7 µM	0.021 µM
CC1(C)S[C@H](CNC(=O)Cc2ccccc2)N[C@H]1C(=O)NCCNC(=O)[C@@H]1N[C@@H](CNC(=O)Cc2ccccc2)SC1(C)C	–	7.8 µM
CCNC(=O)[C@@H](NC(=O)Cc1ccc(O)cc1)[C@@H]1N[C@@H](C(=O)NCCNC(=O)[C@@H]2N[C@@H]([C@H](NC(=O)Cc3ccc(O)cc3)C(=O)NCC)SC2(C)C)C(C)(C)S1	–	> 12 µM
CC1(C)S[C@H]([C@@H](CO)NC(=O)Cc2ccccc2)N[C@H]1C(=O)NCCNC(=O)[C@@H]1N[C@@H]([C@@H](CO)NC(=O)Cc2ccccc2)SC1(C)C	> 100 µM	0.14 µM
CC1(C)S[C@H]([C@H](NC(=O)Cc2ccccc2)C(=O)NCC(=O)O)N[C@H]1C(=O)NCCNC(=O)[C@@H]1N[C@@H]([C@H](NC(=O)Cc2ccccc2)C(=O)NCC(=O)O)SC1(C)C	> 100 µM	0.039 µM
CCNC(=O)[C@@H](NC(=O)Cc1ccccc1)[C@@H]1N[C@@H](C(=O)NCCNC(=O)[C@@H]2N[C@@H]([C@H](NC(=O)Cc3ccccc3)C(=O)NCC)SC2(C)C)C(C)(C)S1	–	1.3 µM
CC(C)(C)OC(=O)CNC(=O)[C@@H](NC(=O)c1ccccc1-c1ccccc1)[C@@H]1N[C@@H](C(=O)NCCNC(=O)[C@@H]2N[C@@H]([C@H](NC(=O)c3ccccc3-c3ccccc3)C(=O)NCC(=O)OC(C)(C)C)SC2(C)C)C(C)(C)S1	1.6 µM	0.0041 µM
CN(Cc1ccccc1)C(=O)[C@@H](NC(=O)Cc1ccccc1)[C@@H]1N[C@@H](C(=O)NCCNC(=O)[C@@H]2N[C@@H]([C@H](NC(=O)Cc3ccccc3)C(=O)N(C)Cc3ccccc3)SC2(C)C)C(C)(C)S1	–	0.82 µM
CCNC(=O)[C@@H](N)[C@@H]1N[C@@H](C(=O)NCCNC(=O)[C@@H]2N[C@@H]([C@H](N)C(=O)NCC)SC2(C)C)C(C)(C)S1	–	120 µM
CCNC(=O)[C@@H](NC(=O)c1ccccc1)[C@@H]1N[C@@H](C(=O)NCCNC(=O)[C@@H]2N[C@@H]([C@H](NC(=O)c3ccccc3)C(=O)NCC)SC2(C)C)C(C)(C)S1	–	0.39 µM
CC1(C)S[C@H]([C@@H](COC(=O)c2ccccc2)NC(=O)Cc2ccccc2)N[C@H]1C(=O)NCCNC(=O)[C@@H]1N[C@@H]([C@@H](COC(=O)c2ccccc2)NC(=O)Cc2ccccc2)SC1(C)C	–	0.07 µM
CC1(C)S[C@H]([C@H](NC(=O)Cc2ccccn2)C(=O)NCc2ccccc2)N[C@H]1C(=O)NCCNC(=O)[C@@H]1N[C@@H]([C@H](NC(=O)Cc2ccccn2)C(=O)NCc2ccccc2)SC1(C)C	> 10 µM	0.00055 µM
CCNC(=O)[C@@H](NC(=O)c1c(-c2ccccc2)noc1C)[C@@H]1N[C@@H](C(=O)NCCNC(=O)[C@@H]2N[C@@H]([C@H](NC(=O)c3c(-c4ccccc4)noc3C)C(=O)NCC)SC2(C)C)C(C)(C)S1	2.5 µM	0.0054 µM
CC1(C)S[C@H]([C@H](NC(=O)Cc2ccccc2)C(=O)N(CCO)CCO)N[C@H]1C(=O)NCCNC(=O)[C@@H]1N[C@@H]([C@H](NC(=O)Cc2ccccc2)C(=O)N(CCO)CCO)SC1(C)C	–	0.84 µM
CCNC(=O)[C@@H](NC(=O)Cc1ccccc1)[C@@H]1N[C@@H](C(=O)NCCNC(=O)[C@@H]2N[C@@H](CNC(=O)Cc3ccccc3)SC2(C)C)C(C)(C)S1	> 100 µM	0.035 µM
CCNC(=O)[C@@H](NC(=O)Cc1ccccc1)[C@@H]1N[C@@H](C(=O)NCCNC(=O)[C@@H]2NCSC2(C)C)C(C)(C)S1	–	8.8 µM
CC1(C)S[C@H]([C@H](NC(=O)Cc2ccccc2)C(=O)NCCO)N[C@H]1C(=O)NCCNC(=O)[C@@H]1N[C@@H]([C@H](NC(=O)Cc2ccccc2)C(=O)NCCO)SC1(C)C	> 100 µM	0.04 µM
CC1(C)S[C@H]([C@H](NC(=O)c2ccccc2-c2ccccc2)C(=O)NCC(=O)O)N[C@H]1C(=O)NCCNC(=O)[C@@H]1N[C@@H]([C@H](NC(=O)c2ccccc2-c2ccccc2)C(=O)NCC(=O)O)SC1(C)C	> 100 µM	0.039 µM
CCNC(=O)[C@@H](NC(=O)c1ccccc1Nc1ccccc1)[C@@H]1N[C@@H](C(=O)NCCNC(=O)[C@@H]2N[C@@H]([C@H](NC(=O)c3ccccc3Nc3ccccc3)C(=O)NCC)SC2(C)C)C(C)(C)S1	–	4.8 µM
CCNC(=O)[C@@H](NC(=O)Cc1ccccn1)[C@@H]1N[C@@H](C(=O)NCCNC(=O)[C@@H]2N[C@@H]([C@H](NC(=O)Cc3ccccn3)C(=O)NCC)SC2(C)C)C(C)(C)S1	> 100 µM	0.019 µM
CCNC(=O)[C@@H](NC(=O)Cc1ccc2ccccc2c1)[C@@H]1N[C@@H](C(=O)NCCNC(=O)[C@@H]2N[C@@H]([C@H](NC(=O)Cc3ccc4ccccc4c3)C(=O)NCC)SC2(C)C)C(C)(C)S1	–	0.82 µM
